From paper PMC10013581 (Drug Design, Development and Therapy, 2023)
Several values for one entry are separate records, joined by “and”; a condition that tells them apart may be missing. Identical values can stand only once. Like-named read-outs stand apart in the source and are kept apart here.

Columns and labels:
[1] = cited from earlier work
[2] = tested on: c-Met-dependent non-small cell lung cancer (NSCLC) and other tumor models; conditions: SCC244 at 10 mg/kg; cited from earlier work
[3] = assay type: in vivo, human
Method in brief: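 Three-period crossover in 18 healthy males aged 18–45 y with a 14-day washout. Dosing was fasted, or within 30 min of starting a high-fat/high-calorie or low-fat meal, with 240 mL water and no food for ≥4 h. EDTA plasma was sampled 0–168 h and assayed by LC-MS/MS (MRM, d6 internal standard). NCA gave parameters; log-transformed values were fitted by mixed-effects model for geometric mean ratios with 90% CI.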

Safety evaluation = assay type: in vivo, human; conditions: single oral 300 mg
Method in brief: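 Each of the three dosing periods had 8 days of post-dose follow-up. Monitoring covered physical examination, vital signs, 12-lead ECG, haematology, urinalysis, biochemistry, coagulation and adverse events. Vital signs and ECG were taken within 1 h pre-dose, at 3 h ±30 min post-dose, and daily at other visits. Adverse events were graded by NCI CTCAE v5.0. All 18 dosed subjects formed the safety set.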

[4] = no reference given, cited from earlier work
[5] = single oral 300 mg, fasting, n=18
[6] = single oral 300 mg, high-fat meal, n=17
[7] = single oral 300 mg, low-fat meal, n=18
[8] = single oral 300 mg, n=17, bioavailability analysis set

CS(=O)(=O)CCNCc1ccc(-c2ccc3ncnc(Nc4ccc(OCc5cccc(F)c5)c(Cl)c4)c3c2)o1 [Lapatinib]
Bioavailability increase with a high-fat meal [1]: 161% | Bioavailability increase with a low-fat meal [1]: 80%

Cn1cc(-c2cnc3cnn(S(=O)(=O)c4cnc5ccc(-c6cnn(C)c6)cn45)c3c2)cn1 [SCC244]
Efficacy compared with capmatinib and crizotinib [2]: comparable with that of capmatinib at 15 mg/kg and crizotinib at 50 mg/kg | Tmax ([3]; male, human, plasma, po, 300 mg): 4 h | AUC(0-inf) ([3]; male, human, plasma, po, 300 mg, AUC0-inf (geometric mean), single oral 300 mg, fasting, n=17, bioavailability analysis set): 25300 ng·h/mL | AUC(0-inf) ([3]; male, human, plasma, po, 300 mg, AUC0-inf (geometric mean), single oral 300 mg, high-fat meal, n=17, bioavailability analysis set): 59700 ng·h/mL | AUC(0-inf) ([3]; male, human, plasma, po, 300 mg, AUC0-inf (geometric mean), single oral 300 mg, low-fat meal, n=17, bioavailability analysis set): 55300 ng·h/mL | AUC(0-inf) ([3]; male, human, plasma, po, 300 mg, AUC0-inf, mean (SD), single oral 300 mg, fasting, n=18): 27700 ng·h/mL | AUC(0-inf) ([3]; male, human, plasma, po, 300 mg, AUC0-inf, mean (SD), single oral 300 mg, high-fat meal, n=17): 65100 ng·h/mL | AUC(0-inf) ([3]; male, human, plasma, po, 300 mg, AUC0-inf, mean (SD), single oral 300 mg, low-fat meal, n=18): 60500 ng·h/mL | AUC(0-t) ([3]; male, human, plasma, po, 300 mg, AUC0-t (geometric mean), single oral 300 mg, fasting, n=17, bioavailability analysis set): 24800 ng·h/mL | AUC(0-t) ([3]; male, human, plasma, po, 300 mg, AUC0-t (geometric mean), single oral 300 mg, high-fat meal, n=17, bioavailability analysis set): 58900 ng·h/mL | AUC(0-t) ([3]; male, human, plasma, po, 300 mg, AUC0-t (geometric mean), single oral 300 mg, low-fat meal, n=17, bioavailability analysis set): 54300 ng·h/mL | AUC(0-t) ([3]; male, human, plasma, po, 300 mg, AUC0-t, mean (SD), single oral 300 mg, fasting, n=18): 27200 ng·h/mL | AUC(0-t) ([3]; male, human, plasma, po, 300 mg, AUC0-t, mean (SD), single oral 300 mg, high-fat meal, n=17): 64100 ng·h/mL | AUC(0-t) ([3]; male, human, plasma, po, 300 mg, AUC0-t, mean (SD), single oral 300 mg, low-fat meal, n=18): 59600 ng·h/mL | Cmax ([3]; male, human, plasma, po, 300 mg, Cmax (geometric mean), single oral 300 mg, fasting, n=17, bioavailability analysis set): 824 ng/mL | Cmax ([3]; male, human, plasma, po, 300 mg, Cmax (geometric mean), single oral 300 mg, high-fat meal, n=17, bioavailability analysis set): 1610 ng/mL | Cmax ([3]; male, human, plasma, po, 300 mg, Cmax (geometric mean), single oral 300 mg, low-fat meal, n=17, bioavailability analysis set): 1600 ng/mL | Cmax ([3]; male, human, plasma, po, 300 mg, Cmax, mean (SD), single oral 300 mg, fasting, n=18): 869 ng/mL | Cmax ([3]; male, human, plasma, po, 300 mg, Cmax, mean (SD), single oral 300 mg, high-fat meal, n=17): 1730 ng/mL | Cmax ([3]; male, human, plasma, po, 300 mg, Cmax, mean (SD), single oral 300 mg, low-fat meal, n=18): 1750 ng/mL | half-life ([3]; male, human, plasma, po, 300 mg, Mean t1/2 under different meal conditions, single oral 300 mg, low-fat meal, high-fat meal and fasted groups): 24.7 to 26.1 h | half-life ([3]; male, human, plasma, po, 300 mg, t1/2, mean (SD), single oral 300 mg, fasting, n=18): 26.1 h | half-life ([3]; male, human, plasma, po, 300 mg, t1/2, mean (SD), single oral 300 mg, high-fat meal, n=17): 24.7 h | half-life ([3]; male, human, plasma, po, 300 mg, t1/2, mean (SD), single oral 300 mg, low-fat meal, n=18): 25.6 h | %CV (AUC0-inf), inter-subject variability [3, 5]: 44.0% | %CV (AUC0-t), inter-subject variability [3, 5]: 44.2% | %CV (Cmax), inter-subject variability [3, 5]: 34.3% | CL/F, mean (SD) [3, 5]: 12.8 (5.5) L/h | %CV (AUC0-inf), inter-subject variability [3, 6]: 35.3% | %CV (AUC0-t), inter-subject variability [3, 6]: 34.8% | %CV (Cmax), inter-subject variability [3, 6]: 30.5% | CL/F, mean (SD) [3, 6]: 5.7 L/h and 5.7 (4.2) L/h | Tmax, median (range) [3, 6]: 4.0 (2.0–12.0) h | %CV (AUC0-inf), inter-subject variability [3, 7]: 31.6% | %CV (AUC0-t), inter-subject variability [3, 7]: 31.5% | %CV (Cmax), inter-subject variability [3, 7]: 30.2% | CL/F, mean (SD) [3, 7]: 6.3 L/h and 6.3 (5.8) L/h | Tmax, median (range) [3, 7]: 4.0 (2.0–8.0) h | AUC0-inf geometric mean ratio (90% CI) of high-fat meal vs fasting [3, 8]: 235.9% (207.5–268.3%) | AUC0-inf geometric mean ratio (90% CI) of low-fat meal vs fasting [3, 8]: 218.3% (192.0–248.3%) | AUC0-t geometric mean ratio (90% CI) of high-fat meal vs fasting [3, 8]: 237.4% (208.7–270.0%) | AUC0-t geometric mean ratio (90% CI) of low-fat meal vs fasting [3, 8]: 219.2% (192.7–249.3%) | Cmax geometric mean ratio (90% CI) of high-fat meal vs fasting [3, 8]: 194.8% (174.3–217.7%) | Cmax geometric mean ratio (90% CI) of low-fat meal vs fasting [3, 8]: 194.6% (174.1–217.5%) | Other tolerability assessments (laboratory parameters, vital signs, physical examination, 12-lead ECGs) (Safety evaluation; all meal conditions): No clinically significant abnormalities | SAEs or AEs leading to permanent discontinuation (Safety evaluation; all meal conditions): No SAEs or AEs leading to permanent discontinuation were reported | Incidence of AEs (subjects with any AE) (Safety evaluation; fasted, 12/18 subjects): 66.7% | Incidence of AE blood fibrinogen decreased (Safety evaluation; fasting, n=18): 16.7% (3) | Incidence of AE dizziness (Safety evaluation; fasting, n=18): 16.7% (3) | Incidence of AE head discomfort (Safety evaluation; fasting, n=18): 5.6% (1) | Incidence of AE headache (Safety evaluation; fasting, n=18): 27.8% (5) | Incidence of AE protein urine presence (Safety evaluation; fasting, n=18): 16.7% (3) | Incidence of AEs (subjects with any AE) (Safety evaluation; high-fat meal, 12/17 subjects): 70.6% | Incidence of AE blood fibrinogen decreased (Safety evaluation; high-fat meal, n=17): 23.5% (4) | Incidence of AE dizziness (Safety evaluation; high-fat meal, n=17): 0% (0) | Incidence of AE head discomfort (Safety evaluation; high-fat meal, n=17): 11.8% (2) | Incidence of AE headache (Safety evaluation; high-fat meal, n=17): 47.1% (8) | Incidence of AE protein urine presence (Safety evaluation; high-fat meal, n=17): 0% (0) | Subjects with a CTCAE grade 2 AE (headache); all other AEs grade 1 (Safety evaluation; low-fat meal): 1 subject | Incidence of AEs (subjects with any AE) (Safety evaluation; low-fat meal, 15/18 subjects): 83.3% | Incidence of AE blood fibrinogen decreased (Safety evaluation; low-fat meal, n=18): 27.8% (5) | Incidence of AE dizziness (Safety evaluation; low-fat meal, n=18): 11.1% (2) | Incidence of AE head discomfort (Safety evaluation; low-fat meal, n=18): 11.1% (2) | Incidence of AE headache (Safety evaluation; low-fat meal, n=18): 44.4% (8) | Incidence of AE protein urine presence (Safety evaluation; low-fat meal, n=18): 5.6% (1) | Solubility in water [4]: practically insoluble in water | Biopharmaceutics Classification System (BCS) class ([4]; poor aqueous solubility but sufficient permeability): Class II | Solubility versus pH ([4]; weak base drug): declines greatly when the pH is higher than 1.2

C[C@@H](Oc1cc(-c2cnn(C3CCNCC3)c2)cnc1N)c1c(Cl)ccc(F)c1Cl [crizotinib]
Effect of food on bioavailability [1]: unaffected by food

CNC(=O)c1cc(Oc2ccc(NC(=O)Nc3ccc(Cl)c(C(F)(F)F)c3)c(F)c2)ccn1 [regorafenib]
Bioavailability increase with a high-fat meal [1]: 48% | Bioavailability increase with a low-fat meal [1]: 36%

COc1cc2c(Nc3ccc(Br)cc3F)ncnc2cc1OCC1CCN(C)CC1 [vandetanib]
Effect of food on bioavailability [1]: unaffected by food

CCCS(=O)(=O)Nc1ccc(F)c(C(=O)c2c[nH]c3ncc(-c4ccc(Cl)cc4)cc23)c1F [vemurafenib]
Effect of high-fat meal (increase) ([1]; 960mg single dose): 3.7 fold
